Experimental data as given in ChEMBL document CHEMBL4130355, “Development of a series of novel 4-anlinoquinazoline derivatives possessing quinazoline skeleton: Design, synthesis, EGFR kinase inhibitory efficacy, and evaluation of anticancer activities in vitro” (Eur J Med Chem, 2017).
The source made the active and inactive calls. The rule behind the calls is not given here.

Experiments:
[1] = target: T1, Epidermal growth factor receptor (Homo sapiens, UniProt P00533); settings: HEK293, at 1 µM
T1 sequence (P00533 whole entry): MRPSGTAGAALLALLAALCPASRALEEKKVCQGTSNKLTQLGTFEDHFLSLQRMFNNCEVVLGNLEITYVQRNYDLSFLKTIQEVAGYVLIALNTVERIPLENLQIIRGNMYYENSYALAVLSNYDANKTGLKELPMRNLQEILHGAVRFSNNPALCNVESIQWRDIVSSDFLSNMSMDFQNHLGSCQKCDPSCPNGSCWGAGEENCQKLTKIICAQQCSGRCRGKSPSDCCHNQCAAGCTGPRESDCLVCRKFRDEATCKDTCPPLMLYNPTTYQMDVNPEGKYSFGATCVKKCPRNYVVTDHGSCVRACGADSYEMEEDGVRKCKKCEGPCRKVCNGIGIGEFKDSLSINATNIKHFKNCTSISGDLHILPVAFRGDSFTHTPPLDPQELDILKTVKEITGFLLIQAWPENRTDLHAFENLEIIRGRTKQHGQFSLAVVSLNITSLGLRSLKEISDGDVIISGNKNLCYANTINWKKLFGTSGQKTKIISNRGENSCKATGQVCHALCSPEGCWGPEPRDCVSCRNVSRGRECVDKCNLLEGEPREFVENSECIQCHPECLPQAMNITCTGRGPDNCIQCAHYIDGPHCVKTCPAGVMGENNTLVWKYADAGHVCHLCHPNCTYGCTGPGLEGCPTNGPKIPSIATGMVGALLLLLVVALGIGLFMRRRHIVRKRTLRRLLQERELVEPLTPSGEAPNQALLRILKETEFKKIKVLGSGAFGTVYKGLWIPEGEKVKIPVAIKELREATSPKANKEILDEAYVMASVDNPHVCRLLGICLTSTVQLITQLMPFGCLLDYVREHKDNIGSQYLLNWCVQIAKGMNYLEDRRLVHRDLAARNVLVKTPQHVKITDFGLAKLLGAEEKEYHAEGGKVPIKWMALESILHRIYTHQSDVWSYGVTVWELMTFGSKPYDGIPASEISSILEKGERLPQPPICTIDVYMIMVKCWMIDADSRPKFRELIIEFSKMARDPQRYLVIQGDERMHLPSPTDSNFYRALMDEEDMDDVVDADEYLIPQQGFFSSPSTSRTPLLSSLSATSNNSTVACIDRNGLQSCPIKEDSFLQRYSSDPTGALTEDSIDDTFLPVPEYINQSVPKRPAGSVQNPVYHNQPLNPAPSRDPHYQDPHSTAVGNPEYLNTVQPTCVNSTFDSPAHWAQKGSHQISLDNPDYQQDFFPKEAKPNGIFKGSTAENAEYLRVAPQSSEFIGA

HepG2 [2] = experiment: Antiproliferative activity against human HepG2 cells at 50 uM after 24 hrs by MTT assay realtive to control; format: functional
Method in brief: (§1)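 MTT assay in triplicate wells. Cells (2 × 10^3/well) were attached 24 h, then treated at 0.1, 1, 10, 50 or 100 µM for 24, 48 or 72 h. MTT added for 4 h, SDS solubilisation, absorbance at 570/650 nm. Inhibition = 1 − (OD treated − blank)/(OD control − blank). Reported as mean ± SD of three independent experiments.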

HepG2 [3] = experiment: Antiproliferative activity against human HepG2 cells at 100 uM after 48 hrs by MTT assay realtive to control; format: functional
Method in brief: as §1

A549 [4] = experiment: Antiproliferative activity against human A549 cells at 10 uM after 72 hrs by MTT assay relative to control; format: functional
Method in brief: as §1

HepG2 [5] = experiment: Induction of apoptosis in human HepG2 cells assessed as elevation in ROS levels after 48 hrs by DCFH-DA fluorescence-based spectrometry; format: functional, cell-based
Method in brief: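 HepG2 seeded at 5.0 × 10^5 cells/mL, 24 h at 37 °C in 5% CO2, then treated 48 h. Harvested cells were washed twice in ice-cold PBS and loaded with 10 µM DCFH-DA for 30 min at 37 °C. They were then trypsinized, washed and resuspended in ice-cold HBSS, and DCF fluorescence was read on a fluorescence spectrometer.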

HepG2 [6] = experiment: Antiproliferative activity against human HepG2 cells after 72 hrs by MTT assay; format: functional, cell-based; settings: HepG2, 72 h
HepG2 [7] = experiment: Antiproliferative activity against human HepG2 cells at 0.1 uM after 24 hrs by MTT assay realtive to control; format: functional
Method in brief: as §1

HepG2 [8] = experiment: Induction of apoptosis in human HepG2 cells after 48 hrs by AnnexinV-FITC/propidium iodide double staining-based flow cytometry; format: functional, cell-based
[9] = target: T1, Epidermal growth factor receptor; settings: HEK293, at 10 µM
HepG2 [10] = experiment: Cell cycle arrest in human HepG2 assessed as accumulation at S phase after 48 hrs by propidium iodide-staining based flow cytometry; format: functional
Method in brief: (§2)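 HepG2 cells at 5.0 × 10^5/well were grown 24 h, then treated at 0, 2.5, 5.0 or 10.0 µM for 48 h alongside medium-only wells. Cells fixed in 70% ice-cold ethanol for ≥24 h, treated with RNase A at 37 °C for 30 min, then stained with propidium iodide for 30 min at 4 °C in the dark. DNA content read by flow cytometry. Average of at least three experiments.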

HepG2 [11] = experiment: Induction of apoptosis in human HepG2 cells assessed as viable cells at 2.5 uM after 48 hrs by Annexin V-FITC/propidium iodide double staining-based flow cytometry (reference value: 86.4%); format: functional; settings: HepG2, 48 h, read-out: Activity
[12] = target: T1, Epidermal growth factor receptor; settings: HEK293, at 0.0001 µM
HepG2 [13] = experiment: Cell cycle arrest in human HepG2 assessed as accumulation at S phase at 2.5 uM after 48 hrs by propidium iodide-staining based flow cytometry (reference value: 21.46%); format: functional
Method in brief: as §2

A549 [14] = experiment: Antiproliferative activity against human A549 cells at 50 uM after 48 hrs by MTT assay relative to control; format: functional
Method in brief: as §1

HepG2 [15] = experiment: Induction of apoptosis in human HepG2 cells assessed as early apoptotic cells at 5 uM after 48 hrs by Annexin V-FITC/propidium iodide double staining-based flow cytometry (reference value: 8.7%); format: functional
HepG2 [16] = experiment: Antiproliferative activity against human HepG2 cells at 100 uM after 24 hrs by MTT assay realtive to control; format: functional
Method in brief: as §1

HepG2 [17] = experiment: Induction of apoptosis in human HepG2 cells assessed as chromatin condensation at 2.5 to 20 uM after 48 hrs by Hoechst 33342/propidium iodide double staining based laser scanning confocal microscopy; format: functional, cell-based
Method in brief: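 HepG2 plated at 5.0 × 10^4 cells/well in DMEM with 10% FBS, 24 h at 37 °C, then treated 48 h (2.5–20 µM). After two ice-cold PBS washes, cells were stained with Hoechst 33342/PI mixed 1:1 for 30 min at 37 °C in the dark, washed three times, and imaged by laser scanning confocal microscopy at 200×.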

A549 [18] = experiment: Antiproliferative activity against human A549 cells at 10 uM after 48 hrs by MTT assay relative to control; format: functional
Method in brief: as §1

HepG2 [19] = experiment: Induction of apoptosis in human HepG2 cells assessed as intracellular free Ca2+ levels at 10 uM after 48 hrs by FL1 channel/FACS analysis (reference value: 14.2%); format: functional
Method in brief: (§3)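 HepG2 seeded at 5.0 × 10^5 cells/mL, 24 h at 37 °C in 5% CO2, then treated 48 h (2.5–20 µM). Harvested cells were washed in ice-cold PBS and loaded with 4 µM Fluo-3/AM for 30 min. After trypsinizing, they were washed twice and resuspended in HEPES, and fluorescence was measured in the FL-1 channel by flow cytometry. Values are averages of at least three independent experiments.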

MCF7 = experiment: Antiproliferative activity against human MCF7 cells after 72 hrs by MTT assay; format: functional, cell-based; settings: MCF7, 72 h
[20] = target: T1, Epidermal growth factor receptor; settings: HEK293, at 0.1 µM
A549 [21] = experiment: Antiproliferative activity against human A549 cells after 48 hrs by MTT assay; format: functional, cell-based; settings: A549, 48 h
Method in brief: (§4)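 MTT read-out. Cells seeded at 2 × 10^3/well, attached 24 h at 37 °C in 5% CO2, then exposed to 0.1–100 µM for 24, 48 or 72 h. MTT for 4 h, formazan dissolved in 10% SDS/NH4Cl for 10 h, absorbance at 570 nm corrected at 650 nm. % inhibition computed against untreated and blank wells. IC50 is the mean of at least three independent experiments.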

A549 [22] = experiment: Antiproliferative activity against human A549 cells at 0.1 uM after 72 hrs by MTT assay relative to control; format: functional
Method in brief: as §1

HepG2 [23] = experiment: Induction of apoptosis in human HepG2 cells assessed as late apoptotic cells at 5 uM after 48 hrs by Annexin V-FITC/propidium iodide double staining-based flow cytometry (reference value: 4.3%); format: functional
HepG2 [24] = experiment: Antiproliferative activity against human HepG2 cells at 50 uM after 72 hrs by MTT assay realtive to control; format: functional
Method in brief: as §1

HepG2 [25] = experiment: Induction of apoptosis in human HepG2 cells assessed as intracellular free Ca2+ levels at 5 uM after 48 hrs by FL1 channel/FACS analysis (reference value: 14.2%); format: functional
Method in brief: as §3

A549 [26] = experiment: Antiproliferative activity against human A549 cells after 24 hrs by MTT assay; format: functional, cell-based; settings: A549, 24 h
Method in brief: as §4

DU-145 = experiment: Antiproliferative activity against human DU145 cells after 72 hrs by MTT assay; format: functional, cell-based; settings: DU-145, 72 h
HepG2 [27] = experiment: Antiproliferative activity against human HepG2 cells at 0.1 uM after 72 hrs by MTT assay realtive to control; format: functional
Method in brief: as §1

- inhibition [1]: 94.3%
- IC50 (HepG2 [6]): 4.61 to 5.29 µM
- inhibition [9]: 99.1%
- inhibition [12]: 39.1%
- IC50 (MCF7): 9.8 µM
- inhibition [20]: 73.1%
- IC50 (A549 [21]): 20.6 µM
- IC50 (A549 [26]): 15 µM
- IC50 (DU-145): 6.79 µM
SMILES: COc1cc2c(Nc3ccc(C#N)cc3)ncnc2cc1OCCCN1CCC(c2ccccc2)CC1
- Activity (HepG2 [2]): 99.1%
- Activity (HepG2 [3]): 102%
- Activity (A549 [4]): 34.1%
- Activity (HepG2 [5]): Dose-dependent effect
- Activity (HepG2 [7]): 4.4%
- Activity (HepG2 [8]): Dose-dependent effect
- Activity (HepG2 [10]): Dose-dependent effect
- viability at 2.5 µM (HepG2 [11]): 47.5%
- Activity (HepG2 [13]): 22.44%
- Activity (A549 [14]): 75.5%
- Activity (HepG2 [15]): 80.7%
- Activity (HepG2 [16]): 101%
- Activity (HepG2 [17]): Active
- Activity (A549 [18]): 13.5%
- Activity (HepG2 [19]): 48.9%
- Activity (A549 [22]): 5%
- Activity (HepG2 [23]): 2%
- Activity (HepG2 [24]): 96.5%
- Activity (HepG2 [25]): 43.2%
- Activity (HepG2 [27]): 7.4%
